“Also recorded” adds a separate entry of the source.
Assays:
Assay type in all cases: cell-based, human
HaCaT WT cells [1] = test: Enzymatic determination of glutamine; conditions: 48 h, BAP 1 μM, CRY 1 μM, DALP 0.01 μM
HaCaT AHR-KD cells [2] = test: MTT assay; conditions: HaCaT AHR-KD, 48 h, up to 20 μM
HaCaT WT cells [3] = test: Targeted metabolomics; conditions: 48 h; for change of Gln level vs control (in words) / change of PCaa_C36:2 level vs control (in words) / C4:1 concentration / C4 concentration / C6 (C4:1-DC) concentration / C10:2 concentration / C12-DC concentration / C12:1 concentration / C18:1-OH concentration / C18:2 concentration / Gln concentration / PCaa_C32:2 concentration / PCaa_C36:2 concentration / PCae_C32:1 concentration / PCae_C34:2 concentration / PCae_C34:3 concentration / PCae_C36:2 concentration / PCae_C36:3 concentration / PCae_C38:1 concentration / PCae_C38:2 concentration / PCae_C38:3 concentration / PCae_C38:4 concentration / PCae_C40:4 concentration / PCae_C40:5 concentration / SM_C16:1 concentration / alpha-AAA concentration: CRY 1 μM; for C4:1 concentration / C4 concentration / C6 (C4:1-DC) concentration / C10:2 concentration / C12-DC concentration / C12:1 concentration / C18:1-OH concentration / C18:2 concentration / Gln concentration / PCaa_C32:2 concentration / PCaa_C36:2 concentration / PCae_C32:1 concentration / PCae_C34:2 concentration / PCae_C34:3 concentration / PCae_C36:2 concentration / PCae_C36:3 concentration / PCae_C38:1 concentration / PCae_C38:2 concentration / PCae_C38:3 concentration / PCae_C38:4 concentration / PCae_C40:4 concentration / PCae_C40:5 concentration / SM_C16:1 concentration / alpha-AAA concentration: mean ± SD
In short: (§1)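 Cells in DMEM with 10% FCS were seeded at 1 × 10^5 cells/mL and exposed 24 h later for 48 h, 4 replicates; vehicle controls got 0.1% DMSO. Cells were washed with ice-cold 155 mM ammonium formate pH 7.4, pelleted, weighed and snap-frozen. Extracts went on the p180 kit with isotope-labelled standards, phenylisothiocyanate derivatisation and 5 mM ammonium acetate/methanol extraction. Read by LC–MS/MS (positive) and FIA-MS/MS (±), MRM; μM normalised to pellet weight.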

CYP1B1 [4] = test: Western blot, protein level; conditions: HaCaT WT, 24 h and 48 h
CYP1A1 [5] = test: Real-time PCR, AHR target gene induction; conditions: for CYP1A1 mRNA induction (in words): 24 h, BAP/CRY 0.1-3.5 μM
CYP1B1 [6] = test: Real-time PCR, AHR target gene induction; conditions: for CYP1B1 mRNA induction (in words): 24 h
HaCaT WT cells [7] = test: MTT assay; conditions: HaCaT WT, 48 h, up to 20 μM
MTT assay [8] = conditions: human, HaCaT wild-type (WT) cells, calculated EC50 (cytotoxicity, viability), HaCaT WT, 48 h, MTT
CYP1A1 [9] = test: Western blot, protein level; conditions: HaCaT WT, 24 h and 48 h
HaCaT AHR-KD cells [10] = test: Targeted metabolomics; conditions: 48 h, 0.01 μM
In short: as §1

MTT assay [11] = conditions: human, HaCaT AHR knockdown (AHR-KD) cells
[12] = HaCaT cells, 2 and 8 h, up to 1 μM, data not shown

Compound: c1ccc2c(c1)cc1ccc3cccc4c5ccccc5c2c1c34 [DALP, dibenzo[a,l]pyrene]
- relative Gln level, enzymatic assay (in words) (HaCaT WT cells [1]): downregulated approximately two-fold
- cytotoxicity / cell viability (in words) (HaCaT AHR-KD cells [2]): remained unaffected
- change of Gln level vs control (in words) (HaCaT WT cells [3]; BAP 1 μM, DALP 0.01 μM): strongly lowered
- change of PCaa_C36:2 level vs control (in words) (HaCaT WT cells [3]; BAP 1 μM, DALP 0.01 μM): measurable but insignificant decrease
- C4:1 concentration (HaCaT WT cells [3]; BAP 1 μM, DALP 0.01 μM): 1.3 ± 0.1 nmol/g pellet weight
- C4 concentration (HaCaT WT cells [3]; BAP 1 μM, DALP 0.01 μM): 2.9 ± 0.3 nmol/g pellet weight
- C6 (C4:1-DC) concentration (HaCaT WT cells [3]; BAP 1 μM, DALP 0.01 μM): 2.5 ± 0.2 nmol/g pellet weight
- C10:2 concentration (HaCaT WT cells [3]; BAP 1 μM, DALP 0.01 μM): 1.1 ± 0.1 nmol/g pellet weight
- C12-DC concentration (HaCaT WT cells [3]; BAP 1 μM, DALP 0.01 μM): 4.2 ± 0.2 nmol/g pellet weight
- C12:1 concentration (HaCaT WT cells [3]; BAP 1 μM, DALP 0.01 μM): 1.4 ± 0.1 nmol/g pellet weight
- C18:1-OH concentration (HaCaT WT cells [3]; BAP 1 μM, DALP 0.01 μM): 1.0 ± 0.0 nmol/g pellet weight
- C18:2 concentration (HaCaT WT cells [3]; BAP 1 μM, DALP 0.01 μM): 1.1 ± 0.1 nmol/g pellet weight
- Gln concentration (HaCaT WT cells [3]; BAP 1 μM, DALP 0.01 μM): 65.7 ± 23.9 nmol/g pellet weight
- PCaa_C32:2 concentration (HaCaT WT cells [3]; BAP 1 μM, DALP 0.01 μM): 81.9 ± 9.5 nmol/g pellet weight
- PCaa_C36:2 concentration (HaCaT WT cells [3]; BAP 1 μM, DALP 0.01 μM): 1417.7 ± 173.7 nmol/g pellet weight
- PCae_C32:1 concentration (HaCaT WT cells [3]; BAP 1 μM, DALP 0.01 μM): 164.7 ± 17.4 nmol/g pellet weight
- PCae_C34:2 concentration (HaCaT WT cells [3]; BAP 1 μM, DALP 0.01 μM): 170.7 ± 25.4 nmol/g pellet weight
- PCae_C34:3 concentration (HaCaT WT cells [3]; BAP 1 μM, DALP 0.01 μM): 20.8 ± 3.3 nmol/g pellet weight
- PCae_C36:2 concentration (HaCaT WT cells [3]; BAP 1 μM, DALP 0.01 μM): 235.3 ± 25.3 nmol/g pellet weight
- PCae_C36:3 concentration (HaCaT WT cells [3]; BAP 1 μM, DALP 0.01 μM): 65.2 ± 8.9 nmol/g pellet weight
- PCae_C38:1 concentration (HaCaT WT cells [3]; BAP 1 μM, DALP 0.01 μM): 18.7 ± 1.2 nmol/g pellet weight
- PCae_C38:2 concentration (HaCaT WT cells [3]; BAP 1 μM, DALP 0.01 μM): 50.7 ± 5.2 nmol/g pellet weight
- PCae_C38:3 concentration (HaCaT WT cells [3]; BAP 1 μM, DALP 0.01 μM): 18.5 ± 1.8 nmol/g pellet weight
- PCae_C38:4 concentration (HaCaT WT cells [3]; BAP 1 μM, DALP 0.01 μM): 38.1 ± 4.0 nmol/g pellet weight
- PCae_C40:4 concentration (HaCaT WT cells [3]; BAP 1 μM, DALP 0.01 μM): 7.6 ± 0.5 nmol/g pellet weight
- PCae_C40:5 concentration (HaCaT WT cells [3]; BAP 1 μM, DALP 0.01 μM): 16.5 ± 1.5 nmol/g pellet weight
- SM_C16:1 concentration (HaCaT WT cells [3]; BAP 1 μM, DALP 0.01 μM): 25.5 ± 2.1 nmol/g pellet weight
- alpha-AAA concentration (HaCaT WT cells [3]; BAP 1 μM, DALP 0.01 μM): 2.0 ± 1.1 nmol/g pellet weight
- change of alpha-AAA level vs control (in words) (HaCaT WT cells [3]; BAP 1 μM, DALP 0.01 μM): strong down-regulation
- change of carnitines (e.g. C18:2) vs control (in words) (HaCaT WT cells [3]; BAP 1 μM, DALP 0.01 μM): strong up-regulation
- CYP1B1 protein induction (in words) (CYP1B1 [4]): no induction
- CYP1A1 mRNA induction (in words) (CYP1A1 [5]; HaCaT WT, DALP 0.01-0.03 μM): only weakly increased
- CYP1A1 mRNA induction at earlier time-points (in words) (CYP1A1 [5]; [12]): no significant induction
- CYP1B1 mRNA induction at earlier time-points (in words) (CYP1B1 [6]; [12]): no significant induction
- cytotoxicity / cell viability (in words) (HaCaT WT cells [7]): enhanced cytotoxicity; also recorded: very strong cytotoxicity
- EC50 at 48 h (MTT assay [8]): 35 nM
- CYP1A1 protein induction (in words) (CYP1A1 [9]): no induction
- metabolite levels vs control (in words) (HaCaT AHR-KD cells [10]): remained virtually unaffected

Compound: c1ccc2c(c1)ccc1c3ccccc3ccc21 [CRY, chrysene]
- relative Gln level, enzymatic assay (in words) (HaCaT WT cells [1]): could not confirm the effect
- EC50 at 48 h (MTT assay [11]): 2000 nM
- cytotoxicity / cell viability (in words) (HaCaT AHR-KD cells [2]): strong cytotoxic effects
- SM, AC, LPC and BA concentrations vs control (in words) (HaCaT WT cells [3]; 1 μM): remained completely unaffected
- change of Gln level vs control (in words) (HaCaT WT cells [3]; BAP 1 μM, DALP 0.01 μM): weakly
- change of PCaa_C36:2 level vs control (in words) (HaCaT WT cells [3]; BAP 1 μM, DALP 0.01 μM): increased
- C4:1 concentration (HaCaT WT cells [3]; BAP 1 μM, DALP 0.01 μM): 0.9 ± 0.2 nmol/g pellet weight
- C4 concentration (HaCaT WT cells [3]; BAP 1 μM, DALP 0.01 μM): 2.3 ± 0.5 nmol/g pellet weight
- C6 (C4:1-DC) concentration (HaCaT WT cells [3]; BAP 1 μM, DALP 0.01 μM): 1.9 ± 0.3 nmol/g pellet weight
- C10:2 concentration (HaCaT WT cells [3]; BAP 1 μM, DALP 0.01 μM): 0.9 ± 0.1 nmol/g pellet weight
- C12-DC concentration (HaCaT WT cells [3]; BAP 1 μM, DALP 0.01 μM): 3.3 ± 0.6 nmol/g pellet weight
- C12:1 concentration (HaCaT WT cells [3]; BAP 1 μM, DALP 0.01 μM): 1.0 ± 0.2 nmol/g pellet weight
- C18:1-OH concentration (HaCaT WT cells [3]; BAP 1 μM, DALP 0.01 μM): 0.8 ± 0.1 nmol/g pellet weight
- C18:2 concentration (HaCaT WT cells [3]; BAP 1 μM, DALP 0.01 μM): 0.8 ± 0.1 nmol/g pellet weight
- Gln concentration (HaCaT WT cells [3]; BAP 1 μM, DALP 0.01 μM): 114.3 ± 12.8 nmol/g pellet weight
- PCaa_C32:2 concentration (HaCaT WT cells [3]; BAP 1 μM, DALP 0.01 μM): 127.8 ± 17.3 nmol/g pellet weight
- PCaa_C36:2 concentration (HaCaT WT cells [3]; BAP 1 μM, DALP 0.01 μM): 2097.1 ± 262.1 nmol/g pellet weight
- PCae_C32:1 concentration (HaCaT WT cells [3]; BAP 1 μM, DALP 0.01 μM): 231.2 ± 36.0 nmol/g pellet weight
- PCae_C34:2 concentration (HaCaT WT cells [3]; BAP 1 μM, DALP 0.01 μM): 275.4 ± 48.2 nmol/g pellet weight
- PCae_C34:3 concentration (HaCaT WT cells [3]; BAP 1 μM, DALP 0.01 μM): 29.7 ± 5.0 nmol/g pellet weight
- PCae_C36:2 concentration (HaCaT WT cells [3]; BAP 1 μM, DALP 0.01 μM): 385.0 ± 53.6 nmol/g pellet weight
- PCae_C36:3 concentration (HaCaT WT cells [3]; BAP 1 μM, DALP 0.01 μM): 120.5 ± 17.9 nmol/g pellet weight
- PCae_C38:1 concentration (HaCaT WT cells [3]; BAP 1 μM, DALP 0.01 μM): 29.9 ± 5.0 nmol/g pellet weight
- PCae_C38:2 concentration (HaCaT WT cells [3]; BAP 1 μM, DALP 0.01 μM): 78.0 ± 13.3 nmol/g pellet weight
- PCae_C38:3 concentration (HaCaT WT cells [3]; BAP 1 μM, DALP 0.01 μM): 34.7 ± 5.8 nmol/g pellet weight
- PCae_C38:4 concentration (HaCaT WT cells [3]; BAP 1 μM, DALP 0.01 μM): 70.5 ± 9.1 nmol/g pellet weight
- PCae_C40:4 concentration (HaCaT WT cells [3]; BAP 1 μM, DALP 0.01 μM): 12.8 ± 2.0 nmol/g pellet weight
- PCae_C40:5 concentration (HaCaT WT cells [3]; BAP 1 μM, DALP 0.01 μM): 33.3 ± 4.2 nmol/g pellet weight
- SM_C16:1 concentration (HaCaT WT cells [3]; BAP 1 μM, DALP 0.01 μM): 35.0 ± 3.8 nmol/g pellet weight
- alpha-AAA concentration (HaCaT WT cells [3]; BAP 1 μM, DALP 0.01 μM): 14.2 ± 3.8 nmol/g pellet weight
- CYP1B1 protein induction (in words) (CYP1B1 [4]): moderate induction
- CYP1A1 mRNA induction (in words) (CYP1A1 [5]; HaCaT AHR-KD): no significant induction
- CYP1A1 mRNA induction (in words) (CYP1A1 [5]; HaCaT WT, DALP 0.01-0.03 μM): inducing both genes in WT cells but less strongly
- CYP1B1 mRNA induction (in words) (CYP1B1 [6]; HaCaT AHR-KD, CRY 0.1-3.5 μM): no significant induction
- CYP1B1 mRNA induction (in words) (CYP1B1 [6]; HaCaT WT, BAP/CRY 0.1-3.5 μM, DALP 0.01-0.03 μM): inducing both genes in WT cells but less strongly
- cytotoxicity / cell viability (in words) (HaCaT WT cells [7]): strong cytotoxic effects
- EC50 at 48 h (MTT assay [8]): 3800 nM
- CYP1A1 protein induction (in words) (CYP1A1 [9]): moderate induction
